Measured values: ChEMBL document CHEMBL4373631, “Design, synthesis and evaluation of PD176252 analogues for ameliorating cisplatin-induced nephrotoxicity” (Medchemcomm, 2019)
Activity calls are given as the source filed them.

Legend:
HK-2 [1] = test: Protection against cisplatin-induced cell death in human HK2 cells assessed as increase in survival rate at 4 uM preincubated for 6 hrs followed by cisplatin addition measured after 24 hrs by MTT assay relative to control; format: functional; details: read-out: Survival
Summary of the method: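 HK2 cells starved overnight in DMEM/F12 with 0.5% FBS, pretreated with compound for 6 h, then exposed to cisplatin (20 μM) for 24 h. Compounds from 5 mM DMSO stocks. Viability by MTT: 0.5 mg/mL final, 4 h at 37°C, formazan dissolved in DMSO, absorbance at 492 nm. Three to four independent experiments.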

HK-2 [2] = test: Protection against cisplatin-induced cell death in human HK2 cells assessed as increase in survival rate preincubated for 6 hrs followed by cisplatin addition measured after 24 hrs by MTT assay; format: functional, cell-based
HK-2 [3] = test: Cytotoxicity against human HK2 cells assessed as reduction in cell viability at 1 to 256 uM after 24 hrs by MTT assay; format: cell-based; details: hk-2, 24 h
Summary of the method: (§1)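 MTT cytotoxicity read-out on HK2 cells. Medium was changed, MTT in PBS added to a final 0.5 mg/mL, and plates incubated 4 h at 37°C. Medium was then removed, formazan dissolved in DMSO, and absorbance read at 492 nm.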

HK-2 [4] = test: Antiinflammatory activity in human HK2 cells assessed as suppression of cisplatin-induced TNF-alpha mRNA level at 4 uM by SYBR-green based RT-PCR analysis; format: functional, cell-based
Summary of the method: (§2)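 Overnight starvation of HK2 cells in DMEM/F12 with 0.5% FBS, then 6 h compound pretreatment before cisplatin 20 μM. Cells harvested after 24 h. Total RNA extracted with an RNeasy kit, and MCP-1, TNF-α or IL-6 mRNA quantified by real-time PCR. Three to four independent experiments.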

HK-2 [5] = test: Antiinflammatory activity in human HK2 cells assessed as suppression of cisplatin-induced IL-6 mRNA level at 4 uM by SYBR-green based RT-PCR analysis; format: functional, cell-based; summary of the method: as §2
HK-2 [6] = test: Antiinflammatory activity in human HK2 cells assessed as suppression of cisplatin-induced MCP-1 mRNA level at 4 uM by SYBR-green based RT-PCR analysis; format: functional, cell-based; summary of the method: as §2
HK-2 [7] = test: Antiinflammatory activity in human HK2 cells assessed as suppression of cisplatin-induced TNF-alpha […] level at 4 uM by ELISA; format: functional, cell-based
Summary of the method: (§3)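 HK2 cells starved overnight in DMEM/F12 with 0.5% FBS, pretreated with compound 6 h, then cisplatin 20 μM added. After 24 h, cytokine protein in the culture medium was measured with human TNF-α, IL-6 or MCP-1 ELISA kits per manufacturer's instructions. Three to four independent experiments.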

HK-2 [8] = test: Antiinflammatory activity in human HK2 cells assessed as suppression of cisplatin-induced IL-6 […] level at 4 uM by ELISA; format: functional, cell-based; summary of the method: as §3
HK-2 [9] = test: Antiinflammatory activity in human HK2 cells assessed as suppression of cisplatin-induced MCP-1 […] level at 4 uM by ELISA; format: functional, cell-based; summary of the method: as §3
[10] = biological target: Transcription factor p65 (Homo sapiens) (UniProt Q04206); test: Inhibition of cisplatin-induced NF-kappaB p65 phosphorylation in human HK2 cells at 4 uM by Western blot analysis; format: cell-based
Chain of Transcription factor p65 (Homo sapiens) (Q04206 whole entry): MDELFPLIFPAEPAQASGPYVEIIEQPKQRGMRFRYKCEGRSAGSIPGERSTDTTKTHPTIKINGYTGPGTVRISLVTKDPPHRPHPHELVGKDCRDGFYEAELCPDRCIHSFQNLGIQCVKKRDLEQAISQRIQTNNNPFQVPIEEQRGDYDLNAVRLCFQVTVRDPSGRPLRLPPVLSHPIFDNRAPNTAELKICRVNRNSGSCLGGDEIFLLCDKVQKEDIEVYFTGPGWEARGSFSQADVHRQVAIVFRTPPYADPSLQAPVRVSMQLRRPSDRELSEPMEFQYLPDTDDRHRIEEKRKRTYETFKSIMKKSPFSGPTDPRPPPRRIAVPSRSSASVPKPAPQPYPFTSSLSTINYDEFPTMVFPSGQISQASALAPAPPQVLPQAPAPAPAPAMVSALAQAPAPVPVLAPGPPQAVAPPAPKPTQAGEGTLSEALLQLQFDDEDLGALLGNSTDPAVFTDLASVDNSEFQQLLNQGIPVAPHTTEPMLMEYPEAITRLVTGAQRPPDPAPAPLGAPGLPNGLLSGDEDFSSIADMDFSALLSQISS
Summary of the method: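 HK2 cells starved overnight in DMEM/F12 with 0.5% FBS, pretreated 6 h with compound, then given cisplatin 20 μM for 24 h. Lysates made in ice-cold RIPA buffer and protein measured by BCA. Run on 10% SDS-PAGE, transferred to nitrocellulose, primary antibodies 18 h at 4°C, IRDye 800 secondary 1.5 h at room temperature.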

HK-2 [11] = test: Cytotoxicity against human HK2 cells assessed as reduction in cell viability after 24 hrs by MTT assay; format: cell-based; details: hk-2, 24 h; summary of the method: as §1

Cc1ccc(CC(=O)N[C@@H](Cc2ccccc2)C(=O)NCCn2ccnc2)cc1
> 40%: viability at 4 µM (HK-2 [1])
active: Activity (HK-2 [2]) Dose-dependent effect | Activity (HK-2 [4]) | Activity (HK-2 [5]) | Activity (HK-2 [6]) | Activity (HK-2 [7]) | Activity (HK-2 [8]) | Activity (HK-2 [9]) | inhibition [10]
Non-Toxic: Activity (HK-2 [3])

COc1ccc(C2(CNC(=O)[C@](C)(Cc3c[nH]c4ccccc34)NC(=O)Nc3ccc([N+](=O)[O-])cc3)CCCCC2)nc1
Toxic: Activity (HK-2 [11])
active: Activity (HK-2 [4]) | Activity (HK-2 [5]) | Activity (HK-2 [6]) | Activity (HK-2 [7]) | Activity (HK-2 [8]) | Activity (HK-2 [9]) | inhibition [10]

O=C(Cc1ccc(F)cc1)N[C@@H](Cc1ccc(O)cc1)C(=O)NCCN1CCOCC1
> 30%: viability at 4 µM (HK-2 [1])
active: Activity (HK-2 [2]) Dose-dependent effect | Activity (HK-2 [4]) | Activity (HK-2 [5]) | Activity (HK-2 [6])
Non-Toxic: Activity (HK-2 [3])
